ChEMBL document CHEMBL1146335, “Synthesis and biological activation of an ethylene glycol-linked amino acid conjugate of cyclic cidofovir” (Bioorg Med Chem Lett, 2007)
Each block holds one compound with its values, some of them ahead of it.

Tests used:
[1] = (§1) Half life in rat intestine in 37degC at 500 uM; format: ADME, tissue-based; conditions: rat intestine
Procedure, shortened: (§2)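 Compound exposed at 37°C to homogenates of Caco-2 or HFF cells, or of rat liver or intestine. Samples taken at intervals from 0 to 3 h and analysed by HPLC. Half-life estimated as for the buffer stability study.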

[2] = Stability in phosphate buffer in pH 3 at 37 degC at 500 uM; format: physicochemical; conditions: pH 3, 500 µM
Procedure, shortened: (§3)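 Compound (500 μM) incubated at 37°C in 50 mM phosphate buffer brought to the stated pH with HCl. Monitored over 3 hours; half-life in hours.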

[3] = (§4) Half life in HFF cells in 37degC at 500 uM; format: ADME, cell-based; conditions: human, HFF cells; procedure, shortened: as §2
Human betaherpesvirus 5 = experiment: Antiviral activity against HCMV Towne in HFF cells by plaque reduction assay; format: functional, organism-based; conditions: Human betaherpesvirus 5, Towne
Procedure, shortened: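 HFF cells in 24-well dishes infected with ~100 p.f.u./cm2 HCMV Towne (plaque-purified isolate Po). After adsorption, compounds (DMSO stocks diluted in growth medium) added at 4–8 concentrations in duplicate.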

[4] = Stability in phosphate buffer in pH 6 at 37 degC at 500 uM; format: physicochemical; procedure, shortened: as §3
KB = experiment: Cytotoxicity against human KB cells at 100 uM; format: functional, cell-based
Procedure, shortened: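 KB cells grown logarithmically for two days with compound, in triplicate. Growth read by spectrophotometric quantitation of crystal violet eluted from stained cells.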

[5] = Stability in phosphate buffer in pH 5 at 37 degC at 500 uM; format: physicochemical; conditions: pH 5, 500 µM; procedure, shortened: as §3
[6] = (§5) Half life in Caco-2 cells in 37degC at 500 uM; format: ADME, cell-based, Colon; conditions: human, Caco-2 cells; procedure, shortened: as §2
[7] = Stability in phosphate buffer in pH 7 at 37 degC at 500 uM; format: physicochemical; procedure, shortened: as §3
[8] = Stability in phosphate buffer in pH 4 at 37 degC at 500 uM; format: physicochemical; conditions: pH 4, 500 µM; procedure, shortened: as §3
[9] = Half life in Sprague-Dawley rat intestinal lumen in 37degC at 500 uM; format: ADME
Procedure, shortened: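 Compound incubated at 37°C in intestinal perfusate from Sprague Dawley rats. Perfusate made by passing buffered solution (pH 6.5) through an isolated intestinal segment. Sampled between 0 and 3 h, analysed by HPLC, half-life estimated.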

[10] = (§6) Half life in rat liver in 37degC at 500 uM; format: ADME, tissue-based; conditions: rat liver; procedure, shortened: as §2
Intestine = experiment: as §1; format: ADME, tissue-based; conditions: in vivo, 500 µM; procedure, shortened: as §2
[11] = AUC (0 to infinity) in rat at 0.1 mg, iv; format: ADME, organism-based; set-up: dose 0.1 mg, route intravenous, time infinity; conditions: plasma
Procedure, shortened: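 Rat; reference compound dosed intravenously at 0.1 mg. Plasma AUC from zero to infinity, dose normalized.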

Rattus norvegicus = experiment: Bioavailability in rat at 3 mg, iv; format: ADME, organism-based; conditions: in vivo, in the assay text read “0.1 mg” for “3 mg”
Procedure, shortened: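 Rat; drug injected directly into the gastrointestinal tract at 3 mg, with a 0.1 mg intravenous reference. Prodrug AUC summed the released cyclic parent and the intact prodrug. Bioavailability = dose-normalized GI AUC ÷ IV AUC, corrected for the IV vs oral dose difference.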

HFF = experiment: as §4; format: ADME, cell-based; conditions: human, hff, 500 µM; procedure, shortened: as §2
Caco-2 = experiment: as §5; format: ADME, cell-based, Colon; conditions: human, caco-2, 500 µM; procedure, shortened: as §2
Liver = experiment: as §6; format: ADME, tissue-based; conditions: in vivo, 500 µM; procedure, shortened: as §2
[12] = Stability in phosphate buffer in pH 6.5 at 37 degC at 500 uM; format: physicochemical; procedure, shortened: as §3

half-life at 500 µM [1]: 0.208 h
Stability [2]: Stable
half-life at 500 µM [3]: 1.17 h
IC50 (Human betaherpesvirus 5): 680 nM
half-life at 500 µM ([4]; phosphate buffer, pH 6): 16 h
Stability [5]: Stable
half-life at 500 µM [6]: 0.337 h
half-life at 500 µM ([7]; phosphate buffer, pH 7): 3.5 h
Stability [8]: Stable
half-life at 500 µM ([9]; Sprague-Dawley, rat intestinal lumen): 2.36 h
half-life at 500 µM [10]: 3.7 min
Structure (SMILES): CC(C)C(N)C(=O)OCCOP1(=O)CO[C@@H](Cn2ccc(N)nc2=O)CO1 (some centres undefined)
Activity (KB): Not toxic

Stability (Intestine): Stable
AUC(0-inf) [11]: 472 ng·h/mL
F (Rattus norvegicus): 100%
Stability [2]: Stable
Stability (HFF): Stable
Stability ([4]; buffer, pH 6, 500 µM): Stable
Stability [5]: Stable
Stability (Caco-2): Stable
Stability ([7]; buffer, pH 7, 500 µM): Stable
Stability [8]: Stable
Stability ([9]; in vivo, 500 µM): Stable
Stability (Liver): Stable
Structure (SMILES): Nc1ccn(C[C@H]2COP(=O)(O)CO2)c(=O)n1 [CYCLIC CIDOFOVIR]

Stability [2]: Stable
half-life at 500 µM [12]: 3.7 h
Stability [5]: Stable
Stability [8]: Stable
Structure (SMILES): Nc1ccn(C[C@H]2COP(=O)(OCCOC(=O)C(N)Cc3ccccc3)CO2)c(=O)n1 (some centres undefined)

IC50 (Human betaherpesvirus 5): 3000 nM
Structure (SMILES): Nc1nc2c(ncn2COC(CO)CO)c(=O)[nH]1 [GANCICLOVIR]
